# Laboratory results from ChEMBL document CHEMBL1145787, “Synthesis and structure-activity relationship of N-substituted 4-arylsulfonylpiperidine-4-hydroxamic acids as novel, orally active matrix metalloproteinase inhibitors for the treatment of osteoarthritis” (J Med Chem, 2003).
# Legend:
# [1] = Time of peak concentration of compound was determined in dog at 25 mg/kg orally; assay type: ADME, organism-based, Canis lupus familiaris; parameters: dose 25 mg/kg, route oral; settings: in vivo, po
# Method in brief: (§1)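 Single oral dose of 25 mg/kg in Sprague–Dawley rats, New Zealand rabbits, Beagle dogs and Cynomolgus monkeys. Mean plasma pharmacokinetics; Cmax is the maximum plasma concentration and Tmax is the time of peak concentration.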
# [2] = target: Matrix metalloproteinase-9 (Homo sapiens, UniProt P14780); experiment: In vitro inhibitory activity against matrix metalloprotease-9.
# Chain of Matrix metalloproteinase-9 (P14780 whole entry): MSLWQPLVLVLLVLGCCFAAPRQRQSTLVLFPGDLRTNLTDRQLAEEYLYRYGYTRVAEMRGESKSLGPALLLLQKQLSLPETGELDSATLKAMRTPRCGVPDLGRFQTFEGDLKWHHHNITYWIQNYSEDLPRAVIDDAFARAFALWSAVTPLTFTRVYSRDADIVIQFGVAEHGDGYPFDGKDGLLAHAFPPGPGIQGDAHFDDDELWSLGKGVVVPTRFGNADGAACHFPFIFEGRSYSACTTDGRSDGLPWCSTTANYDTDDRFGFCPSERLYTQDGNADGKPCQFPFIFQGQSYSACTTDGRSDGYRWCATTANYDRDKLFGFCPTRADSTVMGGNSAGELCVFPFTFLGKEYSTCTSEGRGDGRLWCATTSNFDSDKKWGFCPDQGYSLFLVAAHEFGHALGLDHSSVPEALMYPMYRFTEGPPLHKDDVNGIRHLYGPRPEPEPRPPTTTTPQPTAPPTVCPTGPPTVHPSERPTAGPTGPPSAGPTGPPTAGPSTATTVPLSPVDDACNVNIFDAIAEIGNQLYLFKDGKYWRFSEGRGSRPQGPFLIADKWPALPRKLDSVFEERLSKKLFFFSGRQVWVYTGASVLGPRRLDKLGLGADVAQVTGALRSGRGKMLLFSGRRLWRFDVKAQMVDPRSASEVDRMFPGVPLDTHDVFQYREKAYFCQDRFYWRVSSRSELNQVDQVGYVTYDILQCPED
# [3] = Time of peak concentration of compound was determined in monkey at 25 mg/kg orally; assay type: ADME, organism-based; parameters: dose 25 mg/kg, route oral; settings: simiiformes, in vivo, po; method in brief: as §1
# [4] = Apparent elimination half life of compound was determined in dog at 25 mg/kg orally; assay type: ADME, organism-based, Canis lupus familiaris; parameters: dose 25 mg/kg, route oral; settings: in vivo, po
# Method in brief: (§2)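 Single-dose PK in Sprague–Dawley rats, New Zealand rabbits, Beagle dogs and cynomolgus monkeys. Dosing was 25 mg/kg oral or 5 mg/kg iv. Plasma concentration–time profiles gave the apparent elimination half-life (T1/2) and the area under the concentration–time curve (AUC). Parameters are reported as means.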
# [5] = Area under concentration-time curve of compound was determined in dog at 5 mg/kg intravenously admn.; assay type: ADME, organism-based, Canis lupus familiaris; parameters: dose 5 mg/kg, route intravenous; settings: in vivo, iv, read-out: AUC 0; method in brief: as §2
# [6] = target: Neutrophil collagenase (Homo sapiens, UniProt P22894); experiment: Inhibition of Matrix metalloprotease-8
# Chain of Neutrophil collagenase (P22894 whole entry): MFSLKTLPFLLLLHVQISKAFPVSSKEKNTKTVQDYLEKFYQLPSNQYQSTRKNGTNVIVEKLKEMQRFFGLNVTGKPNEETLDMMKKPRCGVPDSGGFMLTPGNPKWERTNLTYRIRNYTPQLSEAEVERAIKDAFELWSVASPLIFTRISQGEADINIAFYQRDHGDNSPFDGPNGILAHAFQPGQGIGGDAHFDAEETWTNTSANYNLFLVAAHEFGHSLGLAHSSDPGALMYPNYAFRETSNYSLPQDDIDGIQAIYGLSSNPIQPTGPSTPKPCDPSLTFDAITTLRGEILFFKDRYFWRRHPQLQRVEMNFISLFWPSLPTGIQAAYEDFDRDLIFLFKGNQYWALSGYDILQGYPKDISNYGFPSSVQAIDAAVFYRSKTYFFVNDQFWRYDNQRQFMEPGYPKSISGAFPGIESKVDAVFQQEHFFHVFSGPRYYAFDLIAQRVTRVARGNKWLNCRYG
# Method in brief: (§3)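 Each inhibitor concentration was tested in triplicate. IC50 came from a four-parameter logistic fit of data within a single experiment and is reported as the mean of the triplicate values.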
# [7] = In vivo inhibition of Matrix metalloprotease enzyme by Sponge-wrapped cartilage assay, compared to activity of RS-130830 (20+/-2) at 5 mg/kg. po. bid; assay type: functional
# [8] = target: Stromelysin-1 (Homo sapiens, UniProt P08254); experiment: Inhibition of Matrix metalloprotease-3; method in brief: as §3
# Chain of Stromelysin-1 (P08254 whole entry): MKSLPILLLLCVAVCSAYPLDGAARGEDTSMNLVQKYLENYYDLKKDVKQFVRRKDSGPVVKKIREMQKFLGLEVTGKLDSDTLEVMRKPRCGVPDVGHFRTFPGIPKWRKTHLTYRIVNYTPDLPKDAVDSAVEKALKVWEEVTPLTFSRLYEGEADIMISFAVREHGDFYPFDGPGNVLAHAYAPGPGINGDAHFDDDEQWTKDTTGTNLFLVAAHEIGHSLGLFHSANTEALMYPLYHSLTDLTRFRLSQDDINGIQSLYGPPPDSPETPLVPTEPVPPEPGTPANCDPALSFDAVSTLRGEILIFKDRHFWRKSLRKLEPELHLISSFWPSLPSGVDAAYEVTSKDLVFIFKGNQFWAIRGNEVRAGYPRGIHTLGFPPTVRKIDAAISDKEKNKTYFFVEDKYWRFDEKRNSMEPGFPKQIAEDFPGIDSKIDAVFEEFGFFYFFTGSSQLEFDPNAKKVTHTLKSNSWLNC
# [9] = Apparent elimination half life of compound was determined in rat at 25 mg/kg orally; assay type: ADME, organism-based; parameters: dose 25 mg/kg, route oral; settings: in vivo, po; method in brief: as §2
# [10] = Oral bioavailability of compound was determined in rabbit at 25 mg/kg orally; assay type: ADME, organism-based, Oryctolagus cuniculus; settings: in vivo, read-out: Bioavailabiility
# [11] = Time of peak concentration of compound was determined in rat at 25 mg/kg orally; assay type: ADME, organism-based; parameters: dose 25 mg/kg, route oral; settings: in vivo, po; method in brief: as §1
# [12] = Apparent elimination half life of compound was determined in dogt at 5 mg/kg intravenously admn.; assay type: ADME, organism-based, Canis lupus familiaris; parameters: dose 5 mg/kg, route intravenous; settings: dog, in vivo, iv; method in brief: as §2
# [13] = Area under concentration-time curve of compound was determined in dog at 25 mg/kg orally; assay type: ADME, organism-based, Canis lupus familiaris; parameters: dose 25 mg/kg, route oral; settings: in vivo, po; method in brief: as §2
# [14] = target: 72 kDa type IV collagenase (Homo sapiens, UniProt P08253); experiment: Inhibition of Matrix metalloprotease-2; method in brief: as §3
# Chain of 72 kDa type IV collagenase (P08253 whole entry): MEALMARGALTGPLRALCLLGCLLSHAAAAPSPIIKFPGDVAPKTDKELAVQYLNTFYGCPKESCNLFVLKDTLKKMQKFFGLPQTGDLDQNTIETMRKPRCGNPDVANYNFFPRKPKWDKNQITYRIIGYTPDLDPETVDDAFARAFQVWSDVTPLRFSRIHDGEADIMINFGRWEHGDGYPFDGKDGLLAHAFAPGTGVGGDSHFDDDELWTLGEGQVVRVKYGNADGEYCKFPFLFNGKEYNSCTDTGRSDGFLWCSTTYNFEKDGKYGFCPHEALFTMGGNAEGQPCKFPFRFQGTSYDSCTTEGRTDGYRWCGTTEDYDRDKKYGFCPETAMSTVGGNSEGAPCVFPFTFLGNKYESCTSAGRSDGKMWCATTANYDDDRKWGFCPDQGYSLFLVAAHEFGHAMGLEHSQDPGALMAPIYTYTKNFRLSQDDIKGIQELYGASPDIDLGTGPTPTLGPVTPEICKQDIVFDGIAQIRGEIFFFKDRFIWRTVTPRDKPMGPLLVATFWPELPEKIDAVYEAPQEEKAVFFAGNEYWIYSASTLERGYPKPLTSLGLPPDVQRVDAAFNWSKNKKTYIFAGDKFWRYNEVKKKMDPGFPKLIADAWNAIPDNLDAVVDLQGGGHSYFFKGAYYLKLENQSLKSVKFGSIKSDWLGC
# [15] = Apparent elimination half life of compound was determined in rat at 5 mg/kg intravenously admn.; assay type: ADME, organism-based; parameters: dose 5 mg/kg, route intravenous; settings: in vivo, iv; method in brief: as §2
# [16] = Peak concentration of compound at Time = 0 was determined in rat at 5 mg/kg intravenously admn.; assay type: ADME, organism-based; parameters: dose 5 mg/kg, route intravenous; settings: in vivo, iv
# Method in brief: (§4)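 Single iv dose of 5 mg/kg in Sprague–Dawley rats, New Zealand rabbits, Beagle dogs and Cynomolgus monkeys. Mean plasma pharmacokinetics: C0 is the concentration at T=0, Vdss the volume of distribution at steady state, and CLT the total clearance.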
# [17] = Maximum plasma concentration of compound was determined in rat at 25 mg/kg orally; assay type: ADME, organism-based; parameters: dose 25 mg/kg, route oral; settings: po; method in brief: as §1
# [18] = Apparent elimination half life of compound was determined in monkey at 5 mg/kg intravenously admn.; assay type: ADME, organism-based; parameters: dose 5 mg/kg, route intravenous; settings: simiiformes, in vivo, iv; method in brief: as §2
# [19] = Oral bioavailability of compound was determined in dog at 25 mg/kg orally; assay type: ADME, organism-based, Canis lupus familiaris; settings: in vivo, read-out: Bioavailabiility
# [20] = target: Matrix metalloproteinase-14 (Homo sapiens, UniProt P50281); experiment: Inhibition of Matrix metalloprotease-14
# Method in brief: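 Inhibitor concentrations run in triplicate; IC50 from a four-parameter logistic fit within a single experiment, reported as the mean of triplicate values.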
# [21] = Peak concentration of compound at Time = 0 was determined in monkey at 5 mg/kg intravenously admn.; assay type: ADME, organism-based; parameters: dose 5 mg/kg, route intravenous; settings: simiiformes, in vivo, iv; method in brief: as §4
# [22] = Oral bioavailability of compound was determined in rat at 25 mg/kg orally; assay type: ADME, organism-based; settings: in vivo, read-out: Bioavailabiility
# [23] = Total clearance of compound was determined in monkey at 5 mg/kg intravenously admn.; assay type: ADME, organism-based; parameters: dose 5 mg/kg, route intravenous; settings: simiiformes, in vivo, iv, read-out: CLT; method in brief: as §4
# [24] = Volume of distribution at steady state of compound was determined in rat at 5 mg/kg intravenously admn.; assay type: ADME, organism-based; parameters: dose 5 mg/kg, route intravenous; settings: in vivo, iv, read-out: Vdss; method in brief: as §4
# [25] = Maximum plasma concentration of compound was determined in monkey at 25 mg/kg orally; assay type: ADME, organism-based; parameters: dose 25 mg/kg, route oral; settings: simiiformes, po; method in brief: as §1
# [26] = system: Oryctolagus cuniculus; experiment: Effect of compound on cartilage in surgically induced osteoarthritis (OA) model in rabbit at 15 mg/kg, value are relative to activity of RS-130830 (7.9+/-1.5) at 25 mg/kg; assay type: ADME, organism-based, Cartilage tissue; settings: in vivo
# Method in brief: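 Rabbits had anterior cruciate ligament transection plus meniscectomy in one knee, with sham surgery on the contralateral knee. From day 10 after surgery, groups of 12 were dosed once daily by oral gavage with vehicle, test compound or the RS-130830 reference for 4 weeks. Knee joints were then collected and scored for gross pathological changes by blinded investigators.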
smiles,measurement,setting,value
O=C(NO)C1(S(=O)(=O)c2ccc(Oc3ccc(Cl)cc3)cc2)CCN(Cc2ccccc2)CC1,Tmax,[1],3.5 h
same,IC50,[2],1 nM
same,Tmax,[3],5.7 h
same,half-life,[4],17.6 h
same,AUC,[5],786 µg·h/mL
same,IC50,[6],1 nM
same,inhibition in vivo at 5 mg/kg,[7],53%
same,IC50,[8],55 nM
same,half-life,[9],10.7 h
same,bioavailability,[10],11%
same,Tmax,[11],1.5 h
same,half-life,[12],13.5 h
same,AUC,[13],1810 µg·h/mL
same,IC50,[14],1 nM
same,half-life,[15],4.4 h
same,C0,[16],329 µg/mL
same,Cmax,[17],75.2 µg/mL
same,half-life,[18],20.7 h
same,bioavailability,[19],47%
same,IC50,[20],7 nM
same,C0,[21],162 µg/mL
same,bioavailability,[22],55%
same,clearance,[23],0.1 mL/min/kg
same,Vd,[24],0.1 L/kg
same,Cmax,[25],50.3 µg/mL
same,Average gross pathology scores+/- SE,[26],9.7
